According to ChEMBL document CHEMBL1123811, “gem-Diphosphonate and gem-phosphonate-phosphate compounds with specific high density lipoprotein inducing activity” (1987):

How the values were obtained:
Format in all cases: functional
Parameters in all cases: concentration or dose not given beside the values
Rattus norvegicus [1] = species on record: Rattus norvegicus; experiment: Activity to induce the elevation of phospholipids of male Wistar rats
Outline: (§1)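 Wistar rats on normal diet; groups were vehicle control, an internal-standard diphosphonate, and test compounds. Dosed daily for 4 days; diphosphonates were dissolved in water or suspended in 1% (carboxymethyl)cellulose, 4 mL/kg. On day 5, after overnight fast, rats were killed under ether. EDTA plasma was assayed enzymatically for HDL-C after heparin-CaCl2 precipitation of VLDL/LDL, phospholipids, triglycerides and α/β-cholesterol ratio. Results are given as % of control.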

Rattus norvegicus [2] = species on record: Rattus norvegicus; experiment: Activity to induce the elevation of triglycerides of male Wistar rats; outline: as §1
Rattus norvegicus [3] = species on record: Rattus norvegicus; experiment: Activity to induce the elevation of alpha/beta cholesterol ratio of male Wistar rats; outline: as §1
Rattus norvegicus [4] = species on record: Rattus norvegicus; experiment: Activity to induce the elevation of HDL(High Density Lipoproteins)-Cholesterol of male Wistar rats; outline: as §1

| Compound | Plasma phospholipids, % change versus control (Rattus norvegicus [1]) [%] | Percent change in plasma triglycerides versus control (Rattus norvegicus [2]) [%] | Percent change in alpha/beta cholesterol ratio versus control (Rattus norvegicus [3]) [%] | HDL-cholesterol change relative to control (%) (Rattus norvegicus [4]) |
| --- | --- | --- | --- | --- |
| COP(=O)(OC)OC(C(C)(C)Cc1ccc(Cl)cc1)P(=O)(OC)OC (stereo unspecified) | -27 | -19 | -38 | -30 |
| COP(=O)(OC)OC(C1CCCCC1)P(=O)(OC)OC (stereo unspecified) | 0 | -46 | -20 | 5 |
| O=P(O)(O)C(Cc1ccccc1)P(=O)(O)O | 3 | -11 | -10 | -8 |
| COP(=O)(OC)OC(c1ccc(Cl)cc1Cl)P(=O)(OC)OC (stereo unspecified) | 28 | 13 | 39 | 51 |
| COP(=O)(OC)C(O)(C(C)(C)Oc1ccc(Cl)cc1)P(=O)(OC)OC | 26 | -33 | -8 | 8 |
| O=P(O)(O)C(CCc1ccccc1)P(=O)(O)O | -16 | -17 | -27 | -24 |
| CCOP(=O)(OCC)C(CCCOc1ccccc1)P(=O)(OCC)OCC | 0 | 0 | 37 | 16 |
| CCCCCC(O)(P(=O)(OC)OC)P(=O)(OC)OC | 10 | -21 | -17 | -16 |
| COP(=O)(O)C(CCCc1ccccc1)P(=O)(O)OC (stereo unspecified) | 11 | 9 | -23 | -9 |
| COP(=O)(OC)C(CCCOc1ccccc1)P(=O)(OC)OC | -11 | 2 | -13 | 6 |
| COP(=O)(OC)C(CCc1ccccc1)P(=O)(OC)OC | 16 | 22 | 82 | 40 |
| CC(C)OP(=O)(OC(C)C)C(Cc1ccc(Cl)cc1)P(=O)(OC(C)C)OC(C)C | 13 | 19 | -1 | 12 |
| COP(=O)(OC)C(O)(c1ccc(-c2ccccc2)cc1)P(=O)(OC)OC | 1 | 5 | 5 | 74 |
| CCCOP(=O)(OCCC)OC(c1ccc(Cl)cc1)P(=O)(OCCC)OCCC (stereo unspecified) | 4 | -17 | 4 | -6 |
| CCCCOP(=O)(OCCCC)C(Cc1ccc(Cl)cc1)P(=O)(OCCCC)OCCCC | 6 | 1 | 2 | 0 |
| O=P(O)(O)C(Cc1ccc(Cl)cc1)P(=O)(O)O | 0 | -146 | -40 |  |
| COP(=O)(OC)OC(c1ccccc1Cl)P(=O)(OC)OC (stereo unspecified) | 22 | -42 | 34 |  |
